# In ChEMBL document CHEMBL1828575, “Design, synthesis and antiproliferative activities of biarylolefins based on polyhydroxylated and carbohydrate scaffolds” (Eur J Med Chem, 2011):
# Key:
# Assay type in all cases: functional
# NCI-H23 = assay: Cytotoxicity against human NCI-H23 cells assessed as cellular growth at 10 uM after 48 hrs by SRB assay
# Procedure, shortened: (§1)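 NCI-60 panel lines grown in RPMI 1640 with 5% FBS and 2 mM L-glutamine. Plated at 5000–40,000 cells/well and preincubated 24 h at 37 °C, 5% CO₂, with time-zero plates fixed in TCA. Compounds, dissolved in DMSO and diluted in medium, were applied for 48 h. Cells were TCA-fixed (10% final for adherent, 16% for suspension) and stained with 0.4% SRB in 1% acetic acid. Dye was solubilised in 10 mM Tris base and read at 515 nm; growth was expressed as a percentage of untreated control.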
# T47D = assay: Antitumor activity against human T47D cells after 48 hrs by SRB assay
# Procedure, shortened: (§2)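 NCI60 panel cells grown in RPMI 1640 with 5% FBS and 2 mM L-glutamine, plated at 5000–40,000 cells/well and preincubated 24 h at 37 °C, 5% CO₂. Compound was added from DMSO at five concentrations, 10-fold or 1/2 log dilutions, then incubated 48 h.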
# CCRF-CEM = assay: Cytotoxicity against human CCRF-CEM cells assessed as cellular growth at 10 uM after 48 hrs by SRB assay
# Procedure, shortened: (§3)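 NCI60 single-dose screen of cells in RPMI 1640 with 5% FBS and 2 mM L-glutamine, preincubated 24 h at 37 °C, 5% CO₂. Cells were then exposed 48 h to compound added from DMSO stock. TCA-fixed, stained with 0.4% SRB in 1% acetic acid, dye solubilised in 10 mM Tris base and read at 515 nm. Growth is given as percent of untreated control.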
# SF-268 = assay: Antitumor activity against human SF268 cells after 48 hrs by SRB assay; settings: SF-268, 48 h; for CC50: read-out: pLC50 (the source's name) (converted)
# Procedure, shortened: (§4)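 NCI60 panel in RPMI 1640 with 5% FBS and 2 mM L-glutamine. Cells were plated at 5000–40,000/well by doubling time, held 24 h, then time-zero plates were TCA-fixed. Five concentrations (10-fold or half-log dilutions of DMSO stocks) were applied for 48 h at 37 °C, 5% CO2. Cells were fixed with cold TCA (10% final adherent, 16% suspension) and stained with 0.4% SRB. Bound dye was dissolved in 10 mM Tris and read at 515 nm. GI50, TGI and LC50 were calculated per line.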
# UO-31 [1] = assay: Cytotoxicity against human UO31 cells assessed as cellular growth at 10 uM after 48 hrs by SRB assay; procedure, shortened: as §1
# NCI-H460 = assay: Cytotoxicity against human NCI-H460 cells assessed as cellular growth at 10 uM after 48 hrs by SRB assay; procedure, shortened: as §1
# Malme-3M = assay: Antitumor activity against human MALME-3M cells after 48 hrs by SRB assay; procedure, shortened: as §4
# SNB-75 = assay: Cytotoxicity against human SNB75 cells assessed as cellular growth at 10 uM after 48 hrs by SRB assay; procedure, shortened: as §1
# CAKI-1 = assay: Cytotoxicity against human Caki1 cells assessed as cellular growth at 10 uM after 48 hrs by SRB assay; procedure, shortened: as §3
# MDA-MB-435 = assay: Antitumor activity against human MDA-MB-435 cells after 48 hrs by SRB assay; settings: MDA-MB-435, 48 h; for CC50: read-out: LC50 (the source's name); procedure, shortened: as §4
# M14 = assay: Cytotoxicity against human M14 cells assessed as cellular growth at 10 uM after 48 hrs by SRB assay; procedure, shortened: as §3
# OVCAR-8 = assay: Cytotoxicity against human OVCAR8 cells assessed as cellular growth at 10 uM after 48 hrs by SRB assay; procedure, shortened: as §1
# HL-60(TB) = assay: Antitumor activity against human HL-60(TB) cells after 48 hrs by SRB assay; settings: HL-60, 48 h
# Procedure, shortened: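 NCI60 screen: cells grown in RPMI 1640 with 5% FBS and 2 mM L-glutamine, plated at 5000–40,000 cells/well by doubling time, preincubated 24 h at 37 °C with 5% CO2. Compounds were diluted from DMSO stocks and given for 48 h, at five concentrations for dose response. A time-zero plate was TCA-fixed. Cells were TCA-fixed, stained with 0.4% SRB and read at 515 nm, with growth expressed relative to untreated controls.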
# SK-MEL-28 = assay: Antitumor activity against human SK-MEL-28 cells after 48 hrs by SRB assay; settings: SK-MEL-28, 48 h; for CC50: read-out: pLC50 (the source's name) (converted); procedure, shortened: as §2
# SNB-19 = assay: Antitumor activity against human SNB19 cells after 48 hrs by SRB assay; settings: SNB-19, 48 h; for CC50: read-out: LC50 (the source's name); procedure, shortened: as §2
# HCT-15 = assay: Cytotoxicity against human HCT15 cells assessed as cellular growth at 10 uM after 48 hrs by SRB assay; procedure, shortened: as §3
# HOP-92 = assay: Antitumor activity against human HOP92 cells after 48 hrs by SRB assay; settings: HOP-92, 48 h; for CC50: read-out: LC50 (the source's name); procedure, shortened: as §4
# SK-OV-3 = assay: Antitumor activity against human SKOV3 cells after 48 hrs by SRB assay; settings: SK-OV-3, 48 h; procedure, shortened: as §2
# HCT-116 = assay: Cytotoxicity against human HCT116 cells assessed as cellular growth at 10 uM after 48 hrs by SRB assay; procedure, shortened: as §3
# SF-295 = assay: Cytotoxicity against human SF295 cells assessed as cellular growth at 10 uM after 48 hrs by SRB assay; procedure, shortened: as §1
# [2] = Antitumor activity against human Hs 578T cells after 48 hrs by SRB assay; settings: for CC50: read-out: LC50 (the source's name); procedure, shortened: as §4
# HOP-62 = assay: Cytotoxicity against human HOP62 cells assessed as cellular growth at 10 uM after 48 hrs by SRB assay; procedure, shortened: as §3
# UO-31 [3] = assay: Antitumor activity against human UO31 cells after 48 hrs by SRB assay; settings: UO-31, 48 h; procedure, shortened: as §2
# [4] = read-out: LC50 (the source's name)
# [5] = read-out: pLC50 (the source's name) (converted)
structure (smiles),measurement,setting,value
COc1cc(/C(=C2\O[C@@H]([C@H]3COC(C)(C)O3)[C@H]3OC(C)(C)O[C@@H]23)c2ccc3ccccc3c2)cc(OC)c1OC,Activity,NCI-H23,46.18%
same,GI50,T47D; read-out: GI50,3.45 µM
same,CC50,T47D; [4],> 100 µM
same,TGI,T47D; read-out: TGI,40.6 µM
same,GI50,T47D; read-out: pGI50 (converted),3.47 µM
same,CC50,T47D; [5],> 100 µM
same,TGI,T47D; read-out: pTGI (converted),40.7 µM
same,Activity,CCRF-CEM,82.21%
same,LC50 (concentration killing 50% of cells relative to time zero),SF-268,> 100 µM
same,GI50,SF-268; read-out: GI50,3.13 µM
same,TGI,SF-268; read-out: TGI,15.9 µM
same,GI50,SF-268; read-out: pGI50 (converted),3.09 µM
same,CC50,SF-268,> 100 µM
same,TGI,SF-268; read-out: pTGI (converted),> 100 µM
same,Activity,UO-31 [1],46.81%
same,Activity,NCI-H460,43.38%
same,GI50,Malme-3M,2070 nM
same,LC50 (concentration killing 50% of cells present at time zero),Malme-3M,> 100 µM
same,TGI,Malme-3M,5.59 µM
same,Activity,SNB-75,41.12%
same,Activity,CAKI-1,38.73%
same,GI50,MDA-MB-435,3.61 µM
same,TGI,MDA-MB-435,17.5 µM
same,CC50,MDA-MB-435,> 100 µM
same,Activity,M14,62.78%
same,Activity,OVCAR-8,18.91%
same,GI50,HL-60(TB); read-out: GI50,74.9 µM
same,CC50,HL-60(TB); [4],> 100 µM
same,TGI,HL-60(TB); read-out: TGI,> 100 µM
same,GI50,HL-60(TB); read-out: pGI50 (converted),74.1 µM
same,CC50,HL-60(TB); [5],> 100 µM
same,TGI,HL-60(TB); read-out: pTGI (converted),> 100 µM
same,LC50 (50% lethal concentration),SK-MEL-28,> 100 µM
same,GI50,SK-MEL-28; read-out: GI50,2.86 µM
same,TGI,SK-MEL-28; read-out: TGI,96.5 µM
same,GI50,SK-MEL-28; read-out: pGI50 (converted),2.88 µM
same,CC50,SK-MEL-28,> 100 µM
same,TGI,SK-MEL-28; read-out: pTGI,> 100 µM
same,GI50,SNB-19,2490 nM
same,TGI,SNB-19,6.08 µM
same,CC50,SNB-19,> 100 µM
same,Activity,HCT-15,59.71%
same,GI50,HOP-92,2.67 µM
same,TGI,HOP-92,13.3 µM
same,CC50,HOP-92,> 100 µM
same,GI50,SK-OV-3; read-out: GI50,4.37 µM
same,CC50,SK-OV-3; [4],> 100 µM
same,TGI,SK-OV-3; read-out: TGI,> 100 µM
same,GI50,SK-OV-3; read-out: pGI50 (converted),17.8 µM
same,CC50,SK-OV-3; [5],> 100 µM
same,TGI,SK-OV-3; read-out: pTGI (converted),> 100 µM
same,Activity,HCT-116,58.36%
same,Activity,SF-295,48.59%
same,GI50,[2],4.44 µM
same,TGI,[2],53.4 µM
same,CC50,[2],> 100 µM
same,Activity,HOP-62,47.96%
same,GI50,UO-31 [3]; read-out: GI50,3.47 µM
same,CC50,UO-31 [3]; [4],> 100 µM
same,TGI,UO-31 [3]; read-out: TGI,> 100 µM
same,GI50,UO-31 [3]; read-out: pGI50 (converted),3.47 µM
same,CC50,UO-31 [3]; [5],> 100 µM
same,TGI,UO-31 [3]; read-out: pTGI (converted),> 100 µM
COc1ccc(/C(=C2\O[C@@H]([C@H]3COC(C)(C)O3)[C@H]3OC(C)(C)O[C@@H]23)c2cc(OC)c(OC)c(OC)c2)cc1O,Activity,NCI-H23,81.18%
same,GI50,T47D; read-out: GI50,63.6 µM
same,CC50,T47D; [4],> 100 µM
same,TGI,T47D; read-out: TGI,> 100 µM
same,GI50,T47D; read-out: pGI50 (converted),44.7 µM
same,CC50,T47D; [5],> 100 µM
same,TGI,T47D; read-out: pTGI (converted),> 100 µM
same,Activity,CCRF-CEM,60.8%
same,LC50 (concentration killing 50% of cells relative to time zero),SF-268,> 100 µM
same,GI50,SF-268; read-out: GI50,7.96 µM
same,TGI,SF-268; read-out: TGI,53.6 µM
same,GI50,SF-268; read-out: pGI50 (converted),7.94 µM
same,CC50,SF-268,> 100 µM
same,TGI,SF-268; read-out: pTGI (converted),53.7 µM
same,Activity,UO-31 [1],123.08%
same,Activity,NCI-H460,103.52%
same,GI50,Malme-3M,2070 nM
same,LC50 (concentration killing 50% of cells present at time zero),Malme-3M,> 100 µM
same,TGI,Malme-3M,5.59 µM
same,Activity,SNB-75,24.26%
same,Activity,CAKI-1,110.64%
same,GI50,MDA-MB-435,3.61 µM
same,TGI,MDA-MB-435,17.5 µM
same,CC50,MDA-MB-435,> 100 µM
same,Activity,M14,19.53%
same,Activity,OVCAR-8,96.09%
same,GI50,HL-60(TB); read-out: GI50,6.48 µM
same,CC50,HL-60(TB); [4],> 100 µM
same,TGI,HL-60(TB); read-out: TGI,56.8 µM
same,GI50,HL-60(TB); read-out: pGI50 (converted),1.62 µM
same,CC50,HL-60(TB); [5],> 100 µM
same,TGI,HL-60(TB); read-out: pTGI (converted),56.2 µM
same,LC50 (50% lethal concentration),SK-MEL-28,> 100 µM
same,GI50,SK-MEL-28; read-out: GI50,10.6 µM
same,TGI,SK-MEL-28; read-out: TGI,> 100 µM
same,GI50,SK-MEL-28; read-out: pGI50 (converted),10.5 µM
same,CC50,SK-MEL-28,> 100 µM
same,TGI,SK-MEL-28; read-out: pTGI,> 100 µM
same,GI50,SNB-19,2490 nM
same,TGI,SNB-19,6.08 µM
same,CC50,SNB-19,> 100 µM
same,Activity,HCT-15,32.51%
same,GI50,HOP-92,4 µM
same,TGI,HOP-92,38.3 µM
same,CC50,HOP-92,> 100 µM
same,GI50,SK-OV-3; read-out: GI50,12.6 µM
same,CC50,SK-OV-3; [4],> 100 µM
same,TGI,SK-OV-3; read-out: TGI,91.7 µM
same,GI50,SK-OV-3; read-out: pGI50 (converted),12.6 µM
same,CC50,SK-OV-3; [5],> 100 µM
same,TGI,SK-OV-3; read-out: pTGI (converted),91.2 µM
same,Activity,HCT-116,78.08%
same,Activity,SF-295,77.57%
same,GI50,[2],4.44 µM
same,TGI,[2],53.4 µM
same,CC50,[2],> 100 µM
same,Activity,HOP-62,91.26%
same,GI50,UO-31 [3]; read-out: GI50,21.7 µM
same,CC50,UO-31 [3]; [4],> 100 µM
same,TGI,UO-31 [3]; read-out: TGI,70.4 µM
same,GI50,UO-31 [3]; read-out: pGI50 (converted),21.9 µM
same,CC50,UO-31 [3]; [5],> 100 µM
same,TGI,UO-31 [3]; read-out: pTGI (converted),70.8 µM
